Assay results of several laboratories.
Action: inhibitor
CDK2: Cyclin-dependent kinase 2 (CDK2, Homo sapiens, UniProt P24941)
PARP2: Poly [ADP-ribose] polymerase 2 (PARP2, Homo sapiens, UniProt Q9UGN5)

With `CN(C)CCNC(=O)c1ccc(-c2nc3ccc4[nH]ncc4c3c3c2CC(C)(C)CC3)cc1` the IC50 was 145 nM (CDK2; enzyme activity).
`Cc1cc(O)c(-c2ccc([C@@H](C)CN(C)C)cc2)c2c1[nH]c(=O)c1sccc12` gave an IC50 of > 1000 nM (Cyclin-dependent kinase 8, with cyclin C (CDK8, Homo sapiens, UniProt P49336); enzyme activity).
The IC50 of `CN(C)CCNC(=O)c1ccc(-c2nc3ccc4[nH]ncc4c3c3c2CC(F)(F)CC3)cc1` is reported as 109 nM (CDK2; enzyme activity).
The IC50 of `CCNc1ccc(C(N)=O)cn1` is reported as > 31600 nM (Nicotinamide N-methyltransferase (NNMT, Homo sapiens, UniProt P40261); enzyme activity in cells).
`Cc1n[nH]c2ccc3nc(-c4ccc(C(=O)NCCN(C)C)cc4)c4c(c3c12)CCC(F)(F)C4` gave an IC50 of 594 nM (CDK2; enzyme activity).
With `O=c1[nH]c2c(nnn2Cc2ccccc2)c2ccc(F)cc12` the IC50 was > 10000 nM (PARP2; enzyme activity).
For `CC(=O)C(=O)N(CC(C)C)NC(=O)[C@H](Cc1ccccc1)NC(=O)[C@H](CC(C)C)NC(=O)[C@H](CCc1ccccc1)NC(=O)OCc1ccccc1`, the IC50 was 31500 nM (Cathepsin B (CTSB, Homo sapiens, UniProt P07858); enzyme activity; fluorescence; pH 6).
`CC(=O)N1C(=O)NC(C)=C(C(=O)OCC(C)C)C1c1cccc([N+](=O)[O-])c1` (racemic) has an IC50 of 1300 nM (Voltage-dependent L-type calcium channel subunit alpha-1C (Cacna1c, Rattus norvegicus, UniProt P22002); ion current; patch clamp).
For `O=c1[nH]c2c(nnn2Cc2ccc(C(F)(F)F)cc2)c2ccc(F)cc12`, the IC50 was > 10000 nM (PARP2; enzyme activity).
With `O=c1[nH]c(=O)c(Cc2cccc(C(F)(F)F)c2)c([C@H]2CC[C@H](c3ccccc3)CC2)[nH]1` the IC50 was > 8000 nM (Multidrug and toxin extrusion protein 1 (SLC47A1, Homo sapiens, UniProt Q96FL8); transporter uptake).
`Cc1ccc(Cn2nnc3c4ccc(F)cc4c(=O)[nH]c32)cc1` has an IC50 of > 10000 nM (PARP2; enzyme activity).
`Cn1cc(C2=C(c3cn(CCCSC(=N)N)c4ccccc34)C(=O)NC2=O)c2ccccc21` gave an IC50 of 54.4 nM (Mitogen-activated protein kinase kinase kinase kinase 1 (MAP4K1, Homo sapiens, UniProt Q92918); enzyme activity).
